Source: PubChem
Sampled rows, rich in hits. Any-hit rate of the full collection: about 3.1%.
FGF22 binding – shifts melting point of recombinant human FGF22. Q9HCT0. recombinant FGF22 thermal shift, SYPRO orange fluorescence; percent of sucrose octasulfate shift, DMSO zero. activity (Tm shift, normalised), % at 9.99 µM. 340,000 compounds, 1.5% hits;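 active means mean Tm shift, scaled 0 neutral to 100 positive control, at about 1.3% or above, every replicate too, limit read from the data; inconclusive means no clear call, values can overlap the other calls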
Target sequence (Q9HCT0 whole entry, looked up): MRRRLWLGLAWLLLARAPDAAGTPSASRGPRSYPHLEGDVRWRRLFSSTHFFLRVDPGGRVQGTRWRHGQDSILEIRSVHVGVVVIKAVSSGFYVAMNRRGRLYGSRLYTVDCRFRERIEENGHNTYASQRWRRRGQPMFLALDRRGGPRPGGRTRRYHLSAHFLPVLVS
PGC1a acetyl inh – lowers PGC1a acetylation signal in U2OS cells. AlphaScreen anti-acetyl-lysine; with virally co-expressed GCN5 acetyltransferase. inhibition, % at 15.6 µM. 350,000 compounds, 0.17% hits. AID 651687;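 active means every replicate shows inhibition of at least 40%; inconclusive means mean inhibition at least 40% but some replicate below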;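 further: 0% = neutral control wells and 100% = positive control wells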
EWS-Fli inh – blocks EWS/Fli oncoprotein-driven transcription. A673 NR0B1-luciferase reporter, viability-normalised. inhibition, % at 12.6 µM. AID 651661. 350,000 compounds, 0.67% hits;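 active means mean inhibition of at least 50% after viability correction, with every replicate also passing that limit; inconclusive means mean reaches 50% but only one of two replicates passes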;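 further: firefly luciferase signal divided by Alamar Blue viability fluorescence both relative to DMSO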
Env fusion inh – HIV envelope-mediated fusion inhibition; HeLa-JRFL Env/CEM21 cell fusion, luciferase; inhibition, % at 12.3 µM; 360,000 compounds, 1.1% hits; AID 651610;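 active means mean replicate inhibition score of at least 50 and every replicate individually at or above 50; inconclusive means only one of the two criteria met; inactive means mean below 50 and not all replicates reaching 50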;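 further: 0% = plate neutral controls and 100% = maraviroc near 300 nM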
PAX8 reporter – inhibitors of PAX8 transcriptional activity in RMG-I cells; RMG-I TPO-luciferase reporter, SteadyGlo, 24 h; inhibition, % at 12.6 µM; 360,000 compounds, 1.2% hits; AID 652154;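 active means mean replicate inhibition at least 60% with every replicate also reaching 60%; inconclusive means only one of the two criteria is met; inactive means mean below 60% and not all replicates reaching 60%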;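 further: luciferase light reporting Pax8 driven TPO promoter activity; plate controls were median of neutral control wells for no effect and mitoxantrone controls for full effect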
FN deposition inh – fibronectin deposition inhibition; AH1F fibroblasts, Alexa488-fibronectin deposition fluorescence, overnight; inhibition, % at 12.6 µM; 350,000 compounds, 0.086% hits; AID 743247;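 active means mean inhibition across replicates of 30% or more, regardless of how many single replicates reach that level; inconclusive means mean under 30% yet at least half of replicates reach 30%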;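 further: positive control wells lacked labelled fibronectin entirely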
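material = AH1F fibroblast monolayer depositing Alexa488-labelled fibronectin into matrix | amount = 10000 AH1F cells/well | buffer or medium = DMEM plus 2% serum, read in PBS | incubation = 1 h cell adhesion before compound, then overnight fibronectin incubation | detection = fluorescence at 485 nm excitation, 525 nm emission | evaluation = percent inhibition as loss of matrix-bound fibronectin fluorescence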
* marks the source's active call; other numbers are inactive results; u = inconclusive; x = no result shown; [ ] = remark or other dose.

SMILES	FGF22 binding	PGC1a acetyl inh	EWS-Fli inh	Env fusion inh	PAX8 reporter	FN deposition inh
COc1ccc(CN(C)C[C@H]2Oc3ccc(NC(=O)C4CC4)cc3C(=O)N([C@@H](C)CO)C[C@H]2C)cc1	0	-4	3	1[16.7 µM]	x	0
COC(=O)C[C@@H]1CC[C@H]2[C@@H](COC[C@H](O)CN2S(=O)(=O)c2cn(C)cn2)O1	0	5	-1	-18[16.7 µM]	-7	-10
C[C@H]1CN([C@@H](C)CO)C(=O)c2ccccc2-c2ccccc2CO[C@H]1CN(C)Cc1cccc(F)c1	0	-24	-5	62*[16.7 µM]	-3	-2
COc1ccc(S(=O)(=O)Nc2ccc3c(c2)CC(=O)N([C@@H](C)CO)C[C@@H](C)[C@@H](CN(C)Cc2ccc(-c4ccccc4)cc2)O3)cc1	0	-4	23	22[16.7 µM]	85*	x
CCC(=O)N1CC(=O)N2[C@H](CO)[C@@H](c3ccc(C#Cc4cccc(OC)c4)cc3)[C@H]2C1	x	-14	20	x	-34	x
CO[C@H]1O[C@H](CO)[C@@H](OC(=O)c2ccc(Br)cc2)[C@H](OC(=O)c2cc3ccccc3[nH]2)[C@H]1OC(=O)c1cc2ccccc2[nH]1	0	-1	12	3[16.7 µM]	u	x
Cc1ccc(-c2c(C)n([O-])c3c([n+]2=O)CCCC3)cc1	0	x	-9	-2	-4	4
CCCc1cn(CC[C@@H]2CC[C@H](NC(=O)Cc3cccnc3)[C@H](CO)O2)nn1	0	13	1	-9[16.7 µM]	8	4
CCc1n[n+](CC(=O)c2ccccc2)c(N)s1	43	x	59*	16	30	-2
N#CC1C(=O)c2ccccc2C1c1ccccc1 (stereo unspecified)	0	x	34	-396	32	38*
CCCNC(=O)N1C[C@H](C)[C@H](OC)CN(C)C(=O)c2ccc(NC(=O)CCC)cc2OC[C@@H]1C	0	1	3	x	8	5
Cc1noc(C)c1S(=O)(=O)Nc1ccc2c(c1)C(=O)N([C@@H](C)CO)C[C@H](C)[C@H](CN(C)Cc1ccc(C(=O)O)cc1)OCCCC[C@H](C)O2	1.3*	-14	-12	-3[16.7 µM]	14	-41
Cc1ccc(S(=O)(=O)Nc2ccc3c(c2)C(=O)N([C@H](C)CO)C[C@@H](C)[C@H](CN(C)Cc2ccc(Cl)c(Cl)c2)OCCCC[C@H](C)O3)cc1	x	11	29	29[16.7 µM]	96*	-29
C[C@@H]1CCCCO[C@H](CN(C)C(=O)Cc2ccccc2)[C@H](C)CN([C@@H](C)CO)C(=O)c2cc(NC(=O)Nc3ccc(C(F)(F)F)cc3)ccc2O1	0	x	-11	22[16.7 µM]	79*	x
O=C(O)c1ccccc1OC(=O)C12CC3CC(CC(C3)C1)C2	43*	-1	-1	8	15	-10
COC(=O)C[C@@H]1CC[C@@H]2[C@H](COc3ccc(NC(=O)Nc4ccccc4C)cc3C(=O)N2C)O1	x	4	-8	-3[16.7 µM]	8	-11
N#C/C(=C(/O)COC(=O)c1ccc(O)cc1)c1nc2ccccc2[nH]1	0	-2	1	12	-6	-5
COc1ccc2c(c1)C(C)=CC(C)(C)N2S(=O)(=O)c1ccc(C)cc1	0	-24	u	-67	79*	13
COc1ccccc1CN1[C@@H]2CN(C(=O)C3CCCCC3)c3ccccc3[C@@H]2[C@@H]1CO	-1	-17	17	x	24	x
Cc1ccc(C(=O)OC(C(=O)Nc2ccc(Cl)cc2C(F)(F)F)c2ccccc2)cc1 (stereo unspecified)	0	8	1	-34	13	-4
O=C(c1cccc(S(=O)(=O)NCc2ccccc2)c1)N1CCN(c2cccc(C(F)(F)F)c2)CC1	0	0	x	61*	40	x
CN(C)S(=O)(=O)c1ccc(C(=O)Nc2nc(-c3cccs3)cs2)cc1	0	44	-2	76*	20	10
O=C1C=C(c2ccccc2)CC(c2cccs2)C1n1cnc([N+](=O)[O-])c1 (stereo unspecified)	x	19	x	x	x	x
COCCn1c(=S)[nH]c2cc(C(=O)N3CCc4ccccc43)ccc2c1=O	x	5	x	80*	x	x
CCCNC(=O)N1CCC2(CC1)CN(C(=O)CC)[C@@H](CO)c1c2c2ccc(OC)cc2n1C	0	-11	14	x	x	x
CCOc1cc2c(cc1O)CCC1C2CCC2(C)C(O)CCC12 (stereo unspecified)	0	x	55*	-197	15	24
